This note sets out measurements from ChEMBL document CHEMBL2407039 (Eur J Med Chem, 2013).

Values after ≈ are worked out from the molar mass of the structure shown. Active and inactive are the calls of the source. No cut-off for these calls is given here.

Data set [1] has as its target T1, Fibroblast growth factor receptor 1 (Homo sapiens, UniProt P11362). The experiment in a line: Inhibition of FGFR1 (unknown origin) using poly (Glu, Tyr)4:1 as substrate by ELISA.
In data set [2] the target is Platelet-derived growth factor receptor beta (Homo sapiens, UniProt P09619). The experiment in a line: Inhibition of PDGFRbeta (unknown origin) using poly (Glu, Tyr)4:1 as substrate by ELISA.
Platelet-derived growth factor receptor beta, sequence (P09619 whole entry): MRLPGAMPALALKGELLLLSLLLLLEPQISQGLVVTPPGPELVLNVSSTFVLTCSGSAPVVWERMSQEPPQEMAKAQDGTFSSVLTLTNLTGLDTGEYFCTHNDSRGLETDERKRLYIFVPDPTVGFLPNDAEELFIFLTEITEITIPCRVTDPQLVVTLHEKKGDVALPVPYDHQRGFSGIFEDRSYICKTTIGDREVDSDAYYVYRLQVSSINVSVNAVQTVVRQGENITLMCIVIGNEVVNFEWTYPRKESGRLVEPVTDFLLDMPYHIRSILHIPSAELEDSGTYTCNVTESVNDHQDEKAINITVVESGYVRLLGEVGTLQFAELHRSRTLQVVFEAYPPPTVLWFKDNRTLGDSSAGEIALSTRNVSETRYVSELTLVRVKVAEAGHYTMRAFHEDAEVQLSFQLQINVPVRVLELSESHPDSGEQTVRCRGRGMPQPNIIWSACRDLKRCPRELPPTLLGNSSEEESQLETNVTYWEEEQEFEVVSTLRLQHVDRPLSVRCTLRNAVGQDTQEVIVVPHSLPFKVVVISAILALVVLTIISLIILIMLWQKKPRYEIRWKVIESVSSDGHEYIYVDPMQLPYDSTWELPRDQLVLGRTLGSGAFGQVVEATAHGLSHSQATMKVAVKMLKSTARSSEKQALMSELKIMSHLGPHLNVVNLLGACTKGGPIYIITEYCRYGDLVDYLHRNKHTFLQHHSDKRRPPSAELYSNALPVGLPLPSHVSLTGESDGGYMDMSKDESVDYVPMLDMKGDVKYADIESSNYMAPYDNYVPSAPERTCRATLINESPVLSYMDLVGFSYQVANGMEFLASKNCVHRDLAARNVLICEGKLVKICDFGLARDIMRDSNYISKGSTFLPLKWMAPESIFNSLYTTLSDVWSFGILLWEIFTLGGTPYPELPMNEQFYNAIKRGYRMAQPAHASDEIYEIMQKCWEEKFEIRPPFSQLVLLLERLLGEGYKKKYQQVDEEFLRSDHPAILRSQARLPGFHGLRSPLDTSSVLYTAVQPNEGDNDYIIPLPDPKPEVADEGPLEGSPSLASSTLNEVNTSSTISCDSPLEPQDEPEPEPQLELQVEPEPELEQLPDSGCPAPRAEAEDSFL
Data set [3] concerns the target Vascular endothelial growth factor receptor 2 (Homo sapiens, UniProt P35968). Put plainly: Inhibition of KDR (unknown origin) using poly (Glu, Tyr)4:1 as substrate by ELISA.
Data set [4] concerns the target Platelet-derived growth factor receptor alpha (Homo sapiens, UniProt P16234). Put plainly: Inhibition of PDGFRalpha (unknown origin) using poly (Glu, Tyr)4:1 as substrate by ELISA. The method in brief: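 ELISA on wells precoated with 2.5 µg/well poly(Glu,Tyr) 4:1. Reaction buffer was 50 mM HEPES pH 7.4, 20 mM MgCl2, 0.1 mM Na3VO4, 1 mM DTT, with 10 µM ATP; the reaction was started by adding kinase and run 1 h at 37 °C. Phosphotyrosine detected with PY99 and HRP anti-mouse IgG, o-phenylenediamine development, read at 490 nm.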

In data set [5] the test system is DNA. Put plainly: Binding affinity to calf thymus DNA assessed as intercalation at 20 uM after 2 hrs by circular dichroism spectrophotometry. The format is nucleic-acid assay. Conditions: Bos taurus. The method in brief:
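Calf thymus DNA (100 µM) was incubated with compound (20 µM) in Tris-HCl buffer for 2 h at 25 °C. CD spectra were then analysed over 230–300 nm.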

A short description of data set [6]: Solubility of the compound in PBS buffer at PH 7.4 after 24 hrs by UV-Visible spectrophotometry. The class given is physicochemical.
Data set [7] is described as follows: Cytotoxicity against human LO2 cells after 72 hrs by sulforhodamine B assay. The class given is cell-based. The conditions noted are these: L02, 72 h. In a few lines:
(§1)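 Cells seeded and cultured overnight, then treated with increasing compound concentrations for 72 h. Fixed with 10% TCA, stained with sulforhodamine B, dye dissolved in 10 mM Tris-HCl, read at 515 nm. Inhibition taken relative to untreated control. IC50 by the Logit method; triplicate experiments.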

Data set [8] is described as follows: Cytotoxicity against human GES-1 cells after 72 hrs by sulforhodamine B assay. The format is cell-based. The conditions noted are these: GES1, 72 h. The method in brief: as §1
The next data set relates to A549. Put plainly: Cytotoxicity against human A549 cells after 72 hrs by sulforhodamine B assay. The format is functional, cell-based. The conditions noted are these: A549, 72 h. The method in brief: as §1
A further data set has as its system HL-60. The experiment in a line: Cytotoxicity against human HL60 cells after 72 hrs by MTT assay. The class given is functional, cell-based. Conditions: HL-60, 72 h. The method in brief: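 HL60 cells were treated with increasing compound concentrations for 72 h. MTT was then added for 4 h. Cells were lysed overnight at 37 °C in 10% SDS–5% isobutanol–12 mM HCl and read at 570 nm. Inhibition taken relative to control. IC50 by the Logit method; triplicate experiments.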

The next data set deals with MDA-MB-231. The experiment in a line: Cytotoxicity against human MDA-MB-231 cells after 72 hrs by sulforhodamine B assay. The class given is functional, cell-based. Conditions: MDA-MB-231, 72 h. The method in brief: as §1
Data set [9] has as its target DNA topoisomerase 2-alpha (Homo sapiens) (UniProt P11388). The experiment in a line: Inhibition of human topoisomerase 2 alpha-mediated decatenation of kinetoplast DNA at 100 uM after 30 mins by agarose gel electrophoresis in presence of ATP relative to control. The method in brief: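 ATP-dependent decatenation of 0.1 µg kinetoplast DNA by 1 unit of human topo IIα. Incubated 30 min at 37 °C in 50 mM Tris-HCl pH 8.0, 150 mM NaCl, 10 mM MgCl2, 2 mM ATP, 0.5 mM DTT. Gel images quantified by densitometry.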

Data set [10] concerns the target T1, Fibroblast growth factor receptor 1. The experiment in a line: Inhibition of FGFR1 in human HMEC1 cells assessed as reduction of bFGF-induced Erk1/2 phosphorylation at Thr 202/204 at 1.25 to 2.5 uM incubated for 10 hrs prior to bFGF challenge measured after 10 mins by Western blotting analysis. The class given is cell-based. The method in brief: (§2)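 HMEC-1 cells were plated at 3 × 10⁵ cells/well and serum-starved 24 h. Cells were exposed to compound (10 h per the results text; methods state 12 h), then stimulated with 50 ng/mL bFGF for 10 min at 37 °C. Whole-cell lysates were run on 10% SDS-PAGE and blotted with antibodies to phospho-FGFR1, phospho-Erk and phospho-AKT, with GAPDH as loading control.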

Data set [11] shares this target. The experiment in a line: Inhibition of FGFR1 in human HMEC1 cells assessed as reduction of bFGF-induced AKT phosphorylation at Ser 473 at 1.25 to 5 uM incubated for 10 hrs prior to bFGF challenge measured after 10 mins by Western blotting analysis. The class given is cell-based. The method in brief:
as §2

The target is the same in data set [12]. The experiment in a line: Inhibition of FGFR1 in human HMEC1 cells assessed as reduction of bFGF-induced FGFR1 phosphorylation at Tyr 653/654 at 1.25 to 2.5 uM incubated for 10 hrs prior to bFGF challenge measured after 10 mins by Western blotting analysis. The class given is cell-based. In a few lines:
as §2

The target is the same in data set [13]. Put plainly: Inhibition of FGFR1 in human HMEC1 cells assessed as inhibition of bFGF-induced FGFR1 phosphorylation at Tyr 653/654 incubated for 10 hrs prior to bFGF challenge measured after 10 mins by Western blotting analysis. The class given is cell-based. The method in brief:
as §2

A short description of data set [14]: Antiangiogenic activity in human HMEC1 cells assessed as inhibition of serum-stimulated tube formation at 10 uM after 8 hrs by matrigel assay relative to control. The class given is functional. Conditions: HMEC-1, 8 h. The method in brief:
(§3)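 Matrigel was set in 96-well plates (37 °C, 1 h) and seeded with HMEC-1 at 1 × 10⁵ cells/mL. Cells were cultured 8 h at 37 °C in MCDB131 with 20% FBS containing compound or control. Tubes were counted in five random fields by phase-contrast microscopy. Inhibition = [1 − tubes compound/tubes control] × 100%; mean ± SD, n = 3.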

Data set [15] in a line: Antiangiogenic activity in human HMEC1 cells assessed as inhibition of serum-stimulated tube formation at 5 uM after 8 hrs by matrigel assay relative to control. The format is functional. Conditions: HMEC-1, 8 h. In a few lines: as §3
Data set [16] relates to HMEC-1. The experiment in a line: Antiangiogenic activity in human HMEC1 cells assessed as inhibition of serum-stimulated tube formation after 8 hrs by matrigel assay. The class given is functional, cell-based. The method in brief:
as §3

Data set [17] in a line: Antimigratory activity against human HMEC1 cells at 10 uM after 6 hrs by transwell Boyden chamber assay relative to control. The class given is functional. The conditions noted are these: HMEC-1, 6 h. The method in brief:
(§4)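 HMEC-1 suspension (5 × 10⁵ cells/mL) with compound or control was placed in the upper compartment of a transwell Boyden chamber. The lower compartment held MCDB131 with 20% FBS plus the same compound concentration. After 6 h at 37 °C, migrated cells were quantified by absorbance. Inhibition = [1 − (A compound − A blank)/(A control − A blank)] × 100%; mean ± SD, n = 3.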

Data set [18] can be described thus: Antimigratory activity against human HMEC1 cells at 5 uM after 6 hrs by transwell Boyden chamber assay relative to control. The class given is functional. Conditions: HMEC-1, 6 h. In a few lines:
as §4

Data set [19] has as its system HMEC-1. The experiment in a line: Antimigratory activity against human HMEC1 cells after 6 hrs by transwell Boyden chamber assay. The format is functional, cell-based. In a few lines: as §4
In data set [20] the test system is HMEC-1. The experiment in a line: Antiangiogenic activity in human HMEC1 cells assessed as growth inhibition at <= 10 uM after 72 hrs by SRB assay. The class given is functional, cell-based. The method in brief: (§5)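 HMEC-1 cells seeded and cultured overnight, then exposed to graded compound concentrations for 72 h. Cells were fixed with 10% trichloroacetic acid and stained with sulforhodamine B. Dye was dissolved in 10 mM Tris-HCl and read at 515 nm. Inhibition = (1 − A515 treated/A515 control) × 100%.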

Data set [21] in a line: Antiangiogenic activity in human HMEC1 cells assessed as growth inhibition at 40 uM after 72 hrs by SRB assay. The format is functional. The conditions noted are these: HMEC-1, 72 h, read-out: GI. In a few lines: as §5
Data set [22] in a line: Antiangiogenic activity in human HMEC1 cells assessed as growth inhibition at 20 uM after 72 hrs by SRB assay. The format is functional. Conditions: HMEC-1, 72 h, read-out: GI. In a few lines: as §5
The subject of data set [23] is HMEC-1. The experiment in a line: Antiangiogenic activity in human HMEC1 cells assessed as growth inhibition after 72 hrs by SRB assay. The class given is functional, cell-based. The method in brief: as §5
Data set [24] deals with DNA. Put plainly: Binding affinity to calf thymus DNA assessed as intercalation at 10 uM after 1 hr by fluorescence spectrophotometry. The format is nucleic-acid assay. Conditions: Bos taurus. In a few lines:
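Fluorescence spectra were recorded at 25 °C. Compound was present at 10 µM with calf thymus DNA at 0–80 µM, in 20 mM Tris-HCl (pH 7.5) containing 1% DMSO.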

DNA topoisomerase 2-alpha (Homo sapiens), sequence (P11388 whole entry): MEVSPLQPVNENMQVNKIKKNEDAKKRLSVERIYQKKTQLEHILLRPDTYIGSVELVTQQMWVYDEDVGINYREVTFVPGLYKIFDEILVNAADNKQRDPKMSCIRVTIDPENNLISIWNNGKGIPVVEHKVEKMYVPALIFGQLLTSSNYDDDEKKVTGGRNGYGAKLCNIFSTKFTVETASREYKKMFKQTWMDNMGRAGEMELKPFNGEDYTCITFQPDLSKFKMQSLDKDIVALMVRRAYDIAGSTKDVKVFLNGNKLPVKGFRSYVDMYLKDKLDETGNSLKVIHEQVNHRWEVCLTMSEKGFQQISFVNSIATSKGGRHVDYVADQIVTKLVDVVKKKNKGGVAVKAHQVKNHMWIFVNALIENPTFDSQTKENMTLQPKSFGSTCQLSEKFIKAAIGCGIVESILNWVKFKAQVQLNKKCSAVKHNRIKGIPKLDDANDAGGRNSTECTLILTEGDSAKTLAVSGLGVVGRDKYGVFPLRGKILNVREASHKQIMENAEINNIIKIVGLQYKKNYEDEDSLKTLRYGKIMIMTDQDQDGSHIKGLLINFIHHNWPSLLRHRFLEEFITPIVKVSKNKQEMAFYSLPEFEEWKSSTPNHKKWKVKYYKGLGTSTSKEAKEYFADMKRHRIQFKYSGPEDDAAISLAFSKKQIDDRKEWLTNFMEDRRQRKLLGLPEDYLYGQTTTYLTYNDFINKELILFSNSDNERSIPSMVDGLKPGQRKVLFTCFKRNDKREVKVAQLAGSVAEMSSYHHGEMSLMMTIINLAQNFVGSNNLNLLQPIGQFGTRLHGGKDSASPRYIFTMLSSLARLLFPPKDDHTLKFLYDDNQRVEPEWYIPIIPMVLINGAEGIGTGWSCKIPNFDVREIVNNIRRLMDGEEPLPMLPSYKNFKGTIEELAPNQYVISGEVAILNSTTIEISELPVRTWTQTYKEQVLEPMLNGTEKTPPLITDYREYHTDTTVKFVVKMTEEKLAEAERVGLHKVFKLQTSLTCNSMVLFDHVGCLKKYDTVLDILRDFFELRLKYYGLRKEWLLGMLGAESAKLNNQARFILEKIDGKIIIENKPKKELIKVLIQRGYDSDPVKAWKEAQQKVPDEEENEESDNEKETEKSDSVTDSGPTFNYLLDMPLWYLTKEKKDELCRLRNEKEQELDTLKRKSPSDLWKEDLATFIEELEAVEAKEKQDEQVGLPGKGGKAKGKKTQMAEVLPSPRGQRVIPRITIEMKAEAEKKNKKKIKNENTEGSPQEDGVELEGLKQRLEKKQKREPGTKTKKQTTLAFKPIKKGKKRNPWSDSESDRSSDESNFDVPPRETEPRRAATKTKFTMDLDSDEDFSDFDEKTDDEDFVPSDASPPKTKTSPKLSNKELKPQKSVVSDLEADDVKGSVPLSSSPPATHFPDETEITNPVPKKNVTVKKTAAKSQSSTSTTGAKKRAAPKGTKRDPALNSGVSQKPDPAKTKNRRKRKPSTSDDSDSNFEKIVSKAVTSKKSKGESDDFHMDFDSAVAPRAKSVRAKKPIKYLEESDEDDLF
Vascular endothelial growth factor receptor 2, sequence (P35968 whole entry): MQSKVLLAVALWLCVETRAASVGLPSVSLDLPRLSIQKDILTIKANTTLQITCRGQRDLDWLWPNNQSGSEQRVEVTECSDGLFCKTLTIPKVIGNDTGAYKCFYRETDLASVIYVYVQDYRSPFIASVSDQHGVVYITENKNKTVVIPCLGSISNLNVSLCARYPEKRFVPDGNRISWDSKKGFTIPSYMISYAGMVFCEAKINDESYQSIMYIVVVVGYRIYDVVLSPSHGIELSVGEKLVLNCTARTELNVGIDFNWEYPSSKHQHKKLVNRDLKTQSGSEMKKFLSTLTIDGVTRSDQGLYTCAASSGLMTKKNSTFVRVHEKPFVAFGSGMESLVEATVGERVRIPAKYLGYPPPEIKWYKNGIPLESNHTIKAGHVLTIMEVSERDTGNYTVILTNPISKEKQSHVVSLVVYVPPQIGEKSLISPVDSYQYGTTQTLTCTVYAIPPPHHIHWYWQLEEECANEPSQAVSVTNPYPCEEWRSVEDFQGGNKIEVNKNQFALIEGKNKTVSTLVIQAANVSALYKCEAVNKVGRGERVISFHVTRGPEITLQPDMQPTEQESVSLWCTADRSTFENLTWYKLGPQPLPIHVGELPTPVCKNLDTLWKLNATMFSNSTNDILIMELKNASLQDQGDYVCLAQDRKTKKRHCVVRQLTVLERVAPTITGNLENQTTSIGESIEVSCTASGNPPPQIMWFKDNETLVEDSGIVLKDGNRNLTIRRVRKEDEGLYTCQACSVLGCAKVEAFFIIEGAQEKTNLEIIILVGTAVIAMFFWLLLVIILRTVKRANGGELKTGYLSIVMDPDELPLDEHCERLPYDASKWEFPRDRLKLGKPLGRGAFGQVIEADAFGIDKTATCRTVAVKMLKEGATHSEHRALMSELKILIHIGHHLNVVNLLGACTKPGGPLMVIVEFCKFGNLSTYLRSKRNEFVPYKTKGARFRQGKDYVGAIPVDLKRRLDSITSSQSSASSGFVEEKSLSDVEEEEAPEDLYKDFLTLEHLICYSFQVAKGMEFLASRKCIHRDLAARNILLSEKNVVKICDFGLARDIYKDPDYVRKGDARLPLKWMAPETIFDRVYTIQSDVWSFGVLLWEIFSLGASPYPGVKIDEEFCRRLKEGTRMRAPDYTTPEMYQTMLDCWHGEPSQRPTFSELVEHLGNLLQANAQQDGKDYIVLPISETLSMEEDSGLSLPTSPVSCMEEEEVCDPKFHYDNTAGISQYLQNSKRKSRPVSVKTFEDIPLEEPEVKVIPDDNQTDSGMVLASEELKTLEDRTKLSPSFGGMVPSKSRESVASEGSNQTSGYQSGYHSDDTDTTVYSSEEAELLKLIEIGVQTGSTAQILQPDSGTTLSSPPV
Platelet-derived growth factor receptor alpha, sequence (P16234 whole entry): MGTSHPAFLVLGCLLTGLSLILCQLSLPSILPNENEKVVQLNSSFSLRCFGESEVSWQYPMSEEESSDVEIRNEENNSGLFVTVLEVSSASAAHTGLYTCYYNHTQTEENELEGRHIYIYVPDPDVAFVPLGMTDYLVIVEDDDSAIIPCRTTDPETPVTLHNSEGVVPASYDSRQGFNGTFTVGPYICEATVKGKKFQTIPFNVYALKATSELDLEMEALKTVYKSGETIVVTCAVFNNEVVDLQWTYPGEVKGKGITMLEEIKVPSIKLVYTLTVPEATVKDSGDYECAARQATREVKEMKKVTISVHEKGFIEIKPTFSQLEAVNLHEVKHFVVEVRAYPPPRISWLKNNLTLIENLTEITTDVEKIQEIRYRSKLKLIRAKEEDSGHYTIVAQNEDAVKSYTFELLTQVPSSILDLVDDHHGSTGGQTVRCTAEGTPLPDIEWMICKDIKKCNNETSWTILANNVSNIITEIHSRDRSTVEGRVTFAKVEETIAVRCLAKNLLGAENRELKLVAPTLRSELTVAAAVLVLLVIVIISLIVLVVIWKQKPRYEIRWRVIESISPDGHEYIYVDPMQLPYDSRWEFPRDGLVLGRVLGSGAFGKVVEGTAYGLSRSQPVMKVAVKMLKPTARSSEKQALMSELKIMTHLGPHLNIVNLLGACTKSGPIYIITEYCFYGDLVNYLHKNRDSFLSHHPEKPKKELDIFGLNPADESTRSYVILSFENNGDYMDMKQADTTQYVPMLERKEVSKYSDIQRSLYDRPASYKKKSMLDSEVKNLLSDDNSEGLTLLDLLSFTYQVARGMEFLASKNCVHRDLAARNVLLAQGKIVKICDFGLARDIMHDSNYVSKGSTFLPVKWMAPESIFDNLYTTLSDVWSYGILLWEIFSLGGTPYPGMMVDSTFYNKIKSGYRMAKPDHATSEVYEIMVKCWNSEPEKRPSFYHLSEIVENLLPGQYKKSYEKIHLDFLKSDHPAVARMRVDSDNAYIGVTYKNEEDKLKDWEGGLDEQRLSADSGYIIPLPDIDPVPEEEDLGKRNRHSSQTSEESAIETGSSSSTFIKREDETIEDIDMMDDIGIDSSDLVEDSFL

Turning to `CCN1C(=O)c2cccc3c(NCCNCCN(C)C)ccc(c23)C1=O`, the IC50 in data set [1] is above 100 µM; in [2], above 100 µM; in data set [3] it was above 100 µM; in [4], above 100 µM; in [7] it was above 50 µM; in data set [8], above 50 µM. Further, the values for the IC50 with A549, with HL-60 and in the data set with MDA-MB-231 were 31.4 µM, 17 µM and 24.3 µM, respectively. The result in the data set on DNA [5] was inactive. For the same compound, in [6], the solubility at 24 h amounted to 46.7 mM (≈ 16600 µg/mL). For the same compound, the inhibition in data set [9] worked out at 86.7%.
Turning to `CCCCN1C(=O)c2cccc3c(NCCNCCN(C)C)ccc(c23)C1=O`, the IC50 in [1] is above 100 µM; in data set [2], above 100 µM; in data set [3], above 100 µM; in data set [4], above 100 µM; in [7], above 50 µM; in [8], above 50 µM. Moreover, the results for the IC50 with A549, with HL-60 and in the data set on MDA-MB-231 were 21.4 µM, 5.8 µM and 10.5 µM, respectively. Also, the outcome in the data set on DNA [5] was inactive. In [6], this compound showed a solubility at 24 h of 15.4 mM (≈ 5890 µg/mL). In addition, the inhibition in data set [9] came out at 90.2%.
In the case of `CCCCCCCCN1C(=O)c2cccc3c(NCCNCCN(C)C)ccc(c23)C1=O`, the inhibition result in data set [10], in [11] and in [12] was “Active” in each case. The inhibition entry in data set [13] was “Dose-dependent effect”; in the data set with HMEC-1 [16], “Dose-dependent effect”; in the data set on HMEC-1 [19], “Dose-dependent effect”; in data set [9], 99.8%. In addition, the inhibition at 10 µM in data set [14] and in data set [17] was 70% each time. Moreover, the figures for the inhibition at 5 µM in [15] and in data set [18] were 30% and 55%, respectively. Further, in the data set on HMEC-1 [20], the “growth inhibition (GI)” value is “inactive”. Also, the inhibition of growth at 40 µM in data set [21] was found to be 99%. Besides, the inhibition of growth at 20 µM in data set [22] was 68%. Also, the “growth inhibition (GI)” value in the data set with HMEC-1 [23] was “Dose-dependent effect”. Besides, the half-maximal inhibitory concentration (IC50) was 18.1 µM in data set [1]; above 50 µM in data set [2]; 48.9 µM in [3]; above 100 µM in data set [4]; above 50 µM in [7]; above 50 µM in data set [8]. For the same compound, the IC50 stood at 7.8 µM in the data set with A549, 2.1 µM with HL-60 and 8.6 µM in the data set with MDA-MB-231. The result with DNA [24] and in the data set with DNA [5] was inactive. In data set [6], this compound displayed a solubility at 24 h of 0.264 mM (≈ 116 µg/mL).
Turning to `CCCCCCCCCCCCCCCCN1C(=O)c2cccc3c(NCCNCCN(C)C)ccc(c23)C1=O`, the IC50 in data set [1] is above 100 µM; in [2] it was above 50 µM; in data set [3], above 100 µM; in [4], above 50 µM; in [7], above 50 µM; in data set [8], above 50 µM. In addition, the IC50 turned out to be 31.3 µM in the data set with A549, 24.5 µM in the data set with HL-60 and 17.7 µM in the data set on MDA-MB-231. In addition, the result in the data set on DNA [24] and in the data set on DNA [5] was inactive. In data set [6], the concentration in solution (solubility at 24 h) was 0.016 mM (≈ 8.81 µg/mL). In data set [9], the inhibition turned out to be 97.3%.
